Compounds with a hit are over-represented: about 5.7% of the library has one in this group of screens.
Mdm2 MdmX PPI: human Mdm2/MdmX binding inhibition. O15151+Q00987. SaOS-2 split-luciferase Mdm2/MdmX complementation, luminescence. inhibition, % at 8 µM. 330,000 tested, 3% active. AID 485346;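 active = inhibition of at least 50% at 8 µM in the primary screen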
Target sequence (O15151 whole entry, looked up): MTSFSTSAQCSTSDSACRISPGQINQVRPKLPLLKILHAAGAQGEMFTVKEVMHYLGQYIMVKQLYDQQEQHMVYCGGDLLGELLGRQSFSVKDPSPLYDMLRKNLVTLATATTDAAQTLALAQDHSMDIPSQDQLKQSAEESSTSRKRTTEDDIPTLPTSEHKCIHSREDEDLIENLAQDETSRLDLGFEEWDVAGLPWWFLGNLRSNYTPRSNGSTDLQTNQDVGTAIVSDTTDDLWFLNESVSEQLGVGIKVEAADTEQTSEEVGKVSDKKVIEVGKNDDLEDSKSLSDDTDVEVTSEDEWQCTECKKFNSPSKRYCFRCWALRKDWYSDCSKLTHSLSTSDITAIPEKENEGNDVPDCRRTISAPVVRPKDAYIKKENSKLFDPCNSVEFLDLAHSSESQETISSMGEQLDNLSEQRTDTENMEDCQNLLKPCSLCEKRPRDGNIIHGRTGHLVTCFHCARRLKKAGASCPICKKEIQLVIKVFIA
Target sequence (Q00987 whole entry, looked up): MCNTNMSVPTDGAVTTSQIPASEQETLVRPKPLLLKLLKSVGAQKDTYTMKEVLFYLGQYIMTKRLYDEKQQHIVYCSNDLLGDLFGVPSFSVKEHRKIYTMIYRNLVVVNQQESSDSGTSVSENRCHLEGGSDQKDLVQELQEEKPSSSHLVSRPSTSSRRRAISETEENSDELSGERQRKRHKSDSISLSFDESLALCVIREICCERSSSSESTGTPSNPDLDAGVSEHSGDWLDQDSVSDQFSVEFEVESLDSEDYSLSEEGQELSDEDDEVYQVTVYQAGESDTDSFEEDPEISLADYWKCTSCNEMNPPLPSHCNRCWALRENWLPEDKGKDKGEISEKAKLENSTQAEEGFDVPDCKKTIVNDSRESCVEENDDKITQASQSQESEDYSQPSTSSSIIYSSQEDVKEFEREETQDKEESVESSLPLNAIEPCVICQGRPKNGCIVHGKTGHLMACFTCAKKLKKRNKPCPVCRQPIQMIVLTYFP
SKKanGAS inh: blocks kanamycin growth of S. pyogenes SKKanGAS strain; BacTiter-Glo, 6 h; 300,000 tested, 1.3% active; inhibition, % at 7.5 µM;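 active = mean replicate score, as percent of positive control median, at least 50; inconclusive = mean below 50 but one replicate at or above 50; inactive = mean and every replicate below 50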;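 note: strain carries kanamycin resistance gene driven by streptokinase promoter and grows in 40 µg/ml kanamycin; loss of luminescence reflects streptokinase promoter inhibition or plain growth inhibition; 0% = median of DMSO wells and 100% = positive control at its reference dose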
Beta apoptosis: blocks beta cell apoptosis. 300,000 tested, 0.8% active. protection from apoptosis, % (concentration not given with the values). INS-1E cytokine-induced death, ATP luminescence, 48 h; percent of positive-control rescue, neutral wells zero;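 active = Every replicate reaches about 75%, or at least half do and their mean reaches it too, limit read from the data; inconclusive = At least half of replicates reach the limit but their mean does not; inactive = Under half of replicates reach the limit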;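 note: 0% = cytokine-treated negative control wells and 100% = positive control rescue; higher means more ATP so stronger rescue from cytokine killing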
Calb FLC: C. albicans growth modulation with fluconazole; 300,000 tested, 0.57% active; C. albicans CaCi-2 (fluconazole-resistant clinical isolate) + fluconazole, Alamar Blue growth, 48 h; growth inhibition, % (no concentration beside the values);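 active = growth inhibition above about 58% in most replicates, limit read from the data, passing the limit was not always enough; inconclusive = exactly half the replicates above a set limit; inactive = most replicates below a set limit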;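 note: all wells also contain fluconazole at 8 µg/ml as a sub-toxic cotreatment; 0% = median of DMSO wells and 100% = median of geldanamycin control wells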
CSC inhib: cancer stem cell inhibition | inhibition, % at 7.5 µM | cancer stem cell-like cells viability, luminescence | AID 2717 | 300,000 tested, 1.1% active; in the data active = inhibition above about 75%; inconclusive = no clear call, values can overlap the other calls; tested in HMLE shEcad cells
T cruzi repl: T. cruzi replication inhibition; T. cruzi beta-gal in NIH3T3, luminescence, 90 h; inhibition, % (concentration not given with the values); 300,000 tested, 1.4% active;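 active = mean inhibition across valid replicates above about 55%, limit read from the data; inconclusive = mean below that limit but half or more replicates reach it; inactive = mean below it, under half of replicates reach it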;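 note: signal also drops with host cell toxicity which is not excluded here; 0% = plate median of DMSO wells and 100% = zero luminescence signal; higher percent means less beta-gal luminescence so fewer parasites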
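Read-out: Parasite load inhibition, % | Test system: Mouse NIH/3T3 fibroblasts infected with β-gal-expressing T. cruzi Tulahuen C4 | Amount: 5,000 cells/well | Medium: DMEM, 2% fetal bovine serum | Signal: GalScreen β-gal luminescence, detergent lysis, 60 min | Timing: 3 h attach, ≥90 h co-culture | Also added: Tulahuen C4 trypomastigotes, 5000/well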
Mdm2-MdmX conf: confirmation of human Mdm2/MdmX interaction inhibitors; 10,000 tested, 55% active; shares compounds with Mdm2 MdmX PPI; inhibition, % at 8 µM; Mdm2-MdmX binding, luminescent assay; in the data active = inhibition above about 40%
FLuc counter: full-length luciferase inhibition in Mdm2/MdmX counter-screen | shares compounds with Mdm2 MdmX PPI | 6,200 tested, 77% active | inhibition, % at 8 µM | SaOS-2 full-length luciferase counterscreen, luminescence | AID 504607;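 active = mean inhibition at 8 µM reaching about 37%, which flags the compound as non-specific, limit read from the data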;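 note: p53-null SaOS-2 cells with luciferase driven by a doxycycline-inducible promoter; compound on cells about two nights before reading with doxycycline added after day one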
An asterisk follows results filed as active; ? = inconclusive; / = no result given.

SMILES | Mdm2 MdmX PPI | SKKanGAS inh | Beta apoptosis | Calb FLC | CSC inhib | T cruzi repl | Mdm2-MdmX conf | others
O=C1OC(Nc2nc3ccccc3s2)c2ccccc21 (stereo not given) | -43.8 | 2.1 | / | -1.0 | 3.8 | -14.8 | /
Cc1ccc(O)c(Cn2nnc3ccccc32)c1 | 19.8 | 7.7 | -3.5 | 2.3 | -6.2 | 21.4 | /
CN(C)S(=O)(=O)n1cc(/C=C(\NC(=O)c2ccccc2F)C(=O)N2CCOCC2)c2ccccc21 | 9.9 | 3.4 | 6.7 | ? | 2.1 | -7.3 | /
O=C(COC(=O)CN1CCSC1=O)Nc1ccc(F)cc1Cl | -11.7 | / | -2.6 | / | -17.5 | / | /
CCCN1C(=O)/C(=C/c2ccc3c(c2)OCO3)NC1=S | / | -4.9 | / | 7.5 | / | 3.3 | /
COc1ccc(CN([C@H](CO)CC(C)C)S(=O)(=O)N(Cc2ccccc2)[C@H](CO)CC(C)C)cc1 | 61.6* | / | 19.3 | / | / | / | 18.8
O=C(Nc1ccccc1N1CCN(c2ccc(F)cc2)CC1)C12CC3CC(CC(C3)C1)C2 | 8.8 | 13.2 | 10.2 | -15.9 | 13.6 | 33.8 | /
COc1cccc(N=c2oc3ccc(OC)cc3cc2-c2nc3ccccc3[nH]2)c1 | -22.3 | -3.9 | 31.8 | 0.0 | -32.9 | 15.2 | /
CCCc1ccc(C(=O)O/N=C(\N)c2ccccn2)cc1 | 62.7* | 14.6 | 0.7 | -0.2 | 20.0 | 39.8 | 70.0* | FLuc counter=61.4*
COc1ccc(C2CC(O)(c3ccccc3)Oc3c(C)ccc(C)c32)cc1 (stereo not given) | 50.8* | 89.1* | -4.9 | -2.0 | / | 34.1 | 24.8
CCN(CC)c1ccc(/C=N/NC(=O)c2ccc3nc[nH]c3c2)c(O)c1 | 73.3* | 5.8 | 115.8* | 109.3* | 106.5* | 10.4 | 83.2* | FLuc counter=53.2*
COc1ccc(CCn2c(NN)nc3c2c(=O)[nH]c(=O)n3C)cc1 | 57.5* | 10.5 | 3.3 | 0.7 | 29.9 | -17.6 | 50.2* | FLuc counter=67.3*
Clc1ccc(-n2ncc3c(NCc4ccco4)ncnc32)cc1 | -77.6 | 23.3 | / | ? | 49.3 | -40.5 | /
Cc1cnc2cc(Cl)ccc2c1SCC(=O)O | / | 8.0 | -2.9 | 8.5 | -0.8 | -6.2 | /
COc1ccc(-n2nc(C(=O)NCC(=O)Nc3cc(OC)c(OC)c(OC)c3)c3ccccc3c2=O)cc1Cl | 70.3* | 19.9 | 15.1 | 2.2 | 38.0 | 34.2 | 73.2* | FLuc counter=80.6*
c1ccc(CCc2nn3c(-c4ccncc4)nnc3s2)cc1 | 68.7* | -1.3 | / | -24.5 | / | 15.4 | 58.9* | FLuc counter=33.7
CC(C)c1nc2sc3c(NCc4ccccc4)ncnc3c2c2c1COC(C)(C)C2 | 18.3 | 10.2 | -4.6 | -3.2 | 28.9 | 38.4 | /
COC(=O)c1c(-c2ccc(OC)cc2)oc2ccc(-c3ccc(OC)nc3)cc12 | 82.0* | 7.7 | 15.8 | 7.5 | 28.0 | -12.1 | 57.0* | FLuc counter=44.6*
COc1ccc(O)c(/C=N/NC(=O)c2ccc(OCc3cccc(Br)c3)cc2)c1 | 67.9* | 10.6 | 93.2* | 62.5* | 90.7* | 72.7* | 69.2* | FLuc counter=32.8
O=C(CCN1C(=O)C2CC=CCC2C1=O)Nc1cc(C(F)(F)F)ccc1N1CCCC1 (stereo not given) | 14.6 | -6.2 | -8.4 | -1.4 | -0.8 | 21.3 | /
CN(C)C1=NC[C@H](Cc2ccccc2)N1CCCC1CCCC1 | 53.5* | / | 39.5 | / | 35.6 | / | 27.8 | FLuc counter=68.1*
O=C1CN(C(=O)c2ccc(Cl)c(S(=O)(=O)N3CCc4ccccc43)c2)c2ccccc2N1 | 85.5* | 10.3 | 10.7 | -1.8 | 35.7 | 2.8 | 78.0* | FLuc counter=64.1*
CCOCCCNC(=O)CN1N=C(c2ccc(C)cc2)CCC1=O | -7.2 | -3.6 | -3.2 | -4.2 | 7.3 | 0.4 | /
Cc1cc(C(=O)O)cc(S(=O)(=O)NNC(=O)c2cccs2)c1C | 6.6 | 1.8 | -6.3 | -3.6 | -2.7 | -8.7 | /
CCc1ccc(C(=O)CCC(=O)Nc2ccc(OC)c(S(=O)(=O)N3CCCCC3)c2)cc1 | 9.3 | / | -2.7 | / | 27.1 | / | /
SMILES | Mdm2 MdmX PPI | SKKanGAS inh | Beta apoptosis | Calb FLC | CSC inhib | T cruzi repl | Mdm2-MdmX conf | others
CCN(CC)CCNC(=O)c1ccc(NC(=O)c2cccc(S(=O)(=O)N3c4ccccc4CC3C)c2)cc1 (stereo not given) | 79.6* | -0.1 | -5.1 | 9.5 | 21.8 | 31.0 | 26.9
COc1ccc(C(C)(C)NC(=O)C2CCC(=O)N(C3CC3)C2)cc1OC (stereo not given) | 16.5 | -6.3 | 0.6 | 7.3 | 14.5 | -9.6 | /
CCN1CCN(Cc2ccc(NC(=O)c3cc(NC(=O)c4cc5cccc(OC)c5o4)cc(OC)c3)cc2C(F)(F)F)CC1 | 98.3* | -0.5 | 5.6 | 45.8 | / | 31.3 | 34.6
Cc1cc(N2CCN(C)CC2)ccc1NC(=O)c1ccc(-c2ccc(Cl)cc2)o1 | 51.9* | -5.8 | 53.0 | 16.9 | ? | 58.5* | 45.4* | FLuc counter=74.2*
COc1ccc(CCN(Cc2cccs2)S(=O)(=O)c2ccc(-n3cnnn3)c(OC)c2)cc1OC | -1.8 | -7.7 | 2.6 | -0.7 | -2.3 | 33.4 | /
O=C(Nc1ncccc1Cl)c1cc2ccccc2o1 | -40.8 | -11.5 | -0.2 | -7.3 | 2.4 | 0.6 | /
C/C(=N\N=C(/N)SC1CC(=O)N(c2ccc(Cl)cc2)C1=O)c1cccs1 (stereo not given) | 13.5 | 26.3 | 7.7 | 7.9 | 25.7 | -9.4 | /
Cc1cccc(OCC(=O)Nc2ccc(N3CCN(S(C)(=O)=O)CC3)cc2)c1C | 96.1* | -0.4 | 8.5 | -2.0 | / | -10.3 | 25.2
CN(C)CCCN(C(=O)c1cc2cc([N+](=O)[O-])ccc2s1)c1nc2cc3c(cc2s1)OCCO3 | 96.8* | 10.0 | / | -19.6 | 63.4 | 63.0* | 65.1* | FLuc counter=77.2*
N/C(Cc1cccc2ccccc12)=N\OC(=O)c1cccs1 | 15.0 | 25.6 | 2.7 | -16.8 | 10.9 | 16.4 | /
C=CCOc1ccccc1CNc1ccc2c(c1)OCCO2 | 64.0* | 1.5 | 9.0 | -9.8 | 12.1 | 73.0* | 65.0* | FLuc counter=68.6*
COc1ccc(C(c2c(NC(=O)c3ccco3)sc(C)c2C)N2CCOCC2)cc1OC (stereo not given) | 18.3 | / | / | / | / | / | /
CCOC(=O)/C=c1\s/c(=C\c2ccc3c(c2)OCCO3)c(=O)n1CC(=O)NCC1CCCO1 (stereo not given) | 16.7 | 2.1 | -10.1 | 26.1 | 0.2 | -2.0 | /
COc1ccc(/C=N/NC(=O)c2ccc(Br)cc2)c(OC)c1 | 16.6 | -9.6 | -2.1 | -8.1 | -8.1 | -8.2 | /
CCC1CCCCN1CCCNC(=O)c1nn(C)c2c1CS(=O)(=O)c1ccccc1-2 (stereo not given) | 17.7 | -2.3 | -2.0 | -3.8 | -4.3 | 8.5 | /
Cc1[nH]c2ccccc2c1C(C#N)(C#N)C1C(=O)c2ccccc2C1=O | 61.3* | 64.5* | -28.3 | 9.4 | 33.7 | 25.8 | 43.1* | FLuc counter=11.0
COc1cccc(-c2nc(CS(=O)CC(=O)NC(C)CCc3ccccc3)c(C)o2)c1 (stereo not given) | 4.1 | 1.9 | 4.4 | 0.4 | -13.0 | 0.6 | /
COc1ccc2c(C(=O)NCc3ccc4c(c3)OCO4)c(-c3ccc(S(C)(=O)=O)cc3)sc2c1 | 84.4* | / | ? | / | / | / | 21.1
